VLA-4 inh – inhibition in human VLA-4 binding assay, primary screen, VLA-4 allosteric modulator project, MLPCN library, flow cytometry, VLA-4 expressing cells. 330,000 compounds, 0.2% hits. inhibition, % (about 7 µM as worked out from the volumes in the protocol). ligand binding flow cytometry. Integrin alpha-4 (Homo sapiens), P13612; in the data active = inhibition above about 50%
Platelet DG rel – inhibitors of platelet dense granule secretion, primary screen, cell-based, MLPCN, human platelets. human platelet-rich plasma, SFLLRN dense granule ATP release, luminescence. inhibition, %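 (compounds screened at 7.5 µM in platelet-rich plasma)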. 300,000 compounds, 0.22% hits. AID 1663, 2009;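 active = mean replicate score, as percent of positive control, at or above 50; inconclusive = mean below 50 but at least one replicate at or above 50; inactive = mean and every replicate below 50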
Myeloid diff 2 – induction of myeloid progenitor differentiation, primary screen, cell-based, flow cytometry, MLPCN library | ER-HoxA9 myeloid progenitors, lysozyme-GFP differentiation | 360,000 compounds, 1% hits | calls only at 10 µM;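 active = normalized GFP-positive differentiation at or above the plate's own cutoff, the solvent-only control mean plus 3 SD; inconclusive = no clear call, values can overlap the other calls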;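 also: cells exposed to compound for four days before flow analysis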
SENP1 inh – human SENP1 catalytic domain inhibitors, primary screen, biochemical, FRET, uHTS; inhibition, % at 10 µM; AID 624204, 2012; 360,000 compounds, 0.21% hits; recombinant SENP1 catalytic domain, CyPet-SUMO1-YPet FRET cleavage;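 active = inhibition at least 30% at 10 µM, raw YFP signal under a set limit, fluorescence ratio 0.5 to 1.5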;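 also: 0% = enzyme with DMSO and 100% = no enzyme wells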
Target sequence (Q9P0U3 419-644 limits assumed): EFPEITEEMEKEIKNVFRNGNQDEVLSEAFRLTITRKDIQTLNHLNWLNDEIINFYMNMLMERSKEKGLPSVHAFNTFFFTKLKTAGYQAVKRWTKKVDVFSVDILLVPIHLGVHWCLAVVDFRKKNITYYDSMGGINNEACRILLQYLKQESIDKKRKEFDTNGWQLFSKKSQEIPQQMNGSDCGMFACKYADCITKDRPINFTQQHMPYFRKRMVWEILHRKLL
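Test system: human SENP1 catalytic domain; medium: Tris pH 8 buffer plus EDTA, NaCl, BME, BSA, NP40, catalase; incubation: 50 min reaction at room temperature; technique: FRET, CFP and YFP emission; controls: no-enzyme low control and enzyme-plus-DMSO high control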
* hit, by the source's call. A selection: hits, their analogues and other compounds. The true share with any hit is near 1.5%.

For Cc1cc(O)ccc1Nc1nc(-c2cccs2)cs1 the results were VLA-4 inh 0, Platelet DG rel 14, Myeloid diff 2 active and SENP1 inh 4.
For CN(C(=O)CSc1n[nH]c(-c2cccs2)n1)C1CCS(=O)(=O)C1 (stereo not given) the results were VLA-4 inh 1, Platelet DG rel -1, Myeloid diff 2 inactive and SENP1 inh 0.
For O=C1CC(=O)N(C2CCCCC2)C(=O)N1c1ccccc1S(=O)(=O)Oc1ccccc1 the results were Myeloid diff 2 active and SENP1 inh -20.
Screening N#CCC(=O)N/N=C/c1ccc(N2N=C(c3ccccc3)CC2c2ccccc2)cc1 (stereo not given) returned VLA-4 inh -179, Platelet DG rel -12, Myeloid diff 2 active and SENP1 inh -25.
Nc1nc(C(c2ccccc2)c2ccccc2)cs1 was read as VLA-4 inh -4, Platelet DG rel -3, Myeloid diff 2 active and SENP1 inh -1.
For C[C@H](CO)N1C[C@H](C)[C@H](CN(C)S(=O)(=O)c2ccc3c(c2)OCCCO3)OCc2cnnn2CCCC1=O the results were Myeloid diff 2 inactive and SENP1 inh 4.
`O=C(Cc1ccccc1)NN=Cc1ccccc1` gave Myeloid diff 2 inactive and SENP1 inh 2.
Screening N#C/C(=C\c1ccc(N2CCOCC2)o1)C(=O)NCCc1ccccc1 returned VLA-4 inh -4, Platelet DG rel -3 and SENP1 inh -24.
`COc1cccc(/C=N/Nc2ccc(C(=O)O)cc2)c1O` gave VLA-4 inh -12, Platelet DG rel 95*, Myeloid diff 2 inactive and SENP1 inh -7.
Screening COc1ccc(-c2cc(C(F)(F)F)nc(S(=O)(=O)CCC(=O)N3CCOCC3)n2)cc1 returned VLA-4 inh 7, Platelet DG rel 134*, Myeloid diff 2 inactive and SENP1 inh 2.
For Nc1cnc(Nc2ccc(Br)cc2)nc1N the results were VLA-4 inh -5, Platelet DG rel 0, Myeloid diff 2 active and SENP1 inh 1.
Screening Cc1cc2c(NCCc3ccccc3)ncnc2s1 returned VLA-4 inh -11, Platelet DG rel -1, Myeloid diff 2 active and SENP1 inh -4.
Screening O=C(NNS(=O)(=O)c1ccccc1[N+](=O)[O-])c1ccccc1Cl returned VLA-4 inh 5, Platelet DG rel 0, Myeloid diff 2 active and SENP1 inh 1.
Screening CCN(CC(=O)Nc1cc(S(=O)(=O)N2CCOCC2)ccc1C)Cc1ccccc1 returned VLA-4 inh 0, Platelet DG rel 0 and SENP1 inh 1.
CS(=O)(=O)c1sc2nc(-c3cccs3)cc(-c3ccccc3)c2c1N was read as VLA-4 inh -10, Platelet DG rel 2, Myeloid diff 2 active and SENP1 inh 10.
For OC1CN=C2C=CC=CN2C1 (stereo not given) the results were VLA-4 inh 6, Platelet DG rel 54*, Myeloid diff 2 inconclusive and SENP1 inh 0.
Fc1cc(Br)ccc1COc1ccc(-c2nnco2)cc1 was read as VLA-4 inh 13, Platelet DG rel 3, Myeloid diff 2 inactive and SENP1 inh 1.
Cc1c2c(cc3c1[nH]c1ccccc13)C=NCC2 was read as Myeloid diff 2 active and SENP1 inh -17.
Screening CCOc1ccccc1OCCCC(=O)N(CC)CC(=O)Nc1ccc(NC(C)=O)cc1 returned VLA-4 inh -2, Platelet DG rel -10, Myeloid diff 2 inactive and SENP1 inh 2.
For COc1ccc(-c2cc3c(nn2)-c2ccccc2C3=O)cc1 the results were VLA-4 inh 1, Platelet DG rel 55*, Myeloid diff 2 inactive and SENP1 inh 4.
O=C(Nc1ccncc1)Nc1ccccn1 was read as VLA-4 inh 11, Platelet DG rel 2, Myeloid diff 2 inactive and SENP1 inh 2.
Screening O=C(OCC(=O)N1CCCCCC1)c1ccc[nH]c1=O returned VLA-4 inh 3, Myeloid diff 2 inactive and SENP1 inh 1.
For O=S(=O)(O)c1ccc(NN=Cc2ccccc2O)cc1 the results were Myeloid diff 2 inactive and SENP1 inh -5.
For Cc1cc(O)c2c(c1)C(=O)[C@@]13Oc4c5c(c(O)c6c(O)cc(C)cc46)C(=O)C[C@H](O)[C@H]5[C@@H]1[C@@H](O)CC(=O)C3=C2O the results were Myeloid diff 2 inactive and SENP1 inh 33*.
Cc1sc2nc3c4ccccc4c(NCc4ccco4)nn3c(=O)c2c1C was read as VLA-4 inh -6, Myeloid diff 2 active and SENP1 inh -54.
CCC(CO)[n+]1c(C)cc(/C=C2\Sc3ccccc3N2Cc2ccccc2)cc1C (stereo not given) was read as VLA-4 inh -303, Myeloid diff 2 active and SENP1 inh -33.
`CC(C)COc1ccc(C(=O)Nc2ccc(NC(=O)c3ccco3)c(Cl)c2)cc1` gave VLA-4 inh -8, Platelet DG rel 50*, Myeloid diff 2 inactive and SENP1 inh 0.
`CSCCC(NC(=O)c1ccccc1Br)C(=O)NCC1CCCCC1` (stereo not given) gave VLA-4 inh 8, Platelet DG rel -4, Myeloid diff 2 active and SENP1 inh 0.
Screening Cc1[nH]c2ccccc2c1CCNC(=O)c1ccc2c(c1[N+](=O)[O-])C(=O)c1ccccc1C2=O returned VLA-4 inh -9, Platelet DG rel -1, Myeloid diff 2 active and SENP1 inh 1.
Screening COc1cccc(NC(=O)C2(C)CCN2CCc2ccccc2)c1 (stereo not given) returned Myeloid diff 2 inactive and SENP1 inh 1.
For Cc1ccc(C)n1-c1ccc(C(=O)N/N=C/c2ccncc2)cc1 the results were VLA-4 inh -2, Platelet DG rel 6, Myeloid diff 2 inactive and SENP1 inh -14.
COc1ccc(Cl)cc1NC(=O)CN(C)CC(=O)Nc1cc(OC)c(OC)c(OC)c1 was read as VLA-4 inh 29, Platelet DG rel 27 and SENP1 inh 1.
For COc1ccc(CN2CC(=O)N(c3ccc(Cl)cc3)C2=S)cc1OC the results were VLA-4 inh 3, Platelet DG rel -2, Myeloid diff 2 inactive and SENP1 inh 1.
For CCOc1ccc(CCNC(=O)CN2C(=O)NC3(CCCCC3C)C2=O)cc1OCC (stereo not given) the results were VLA-4 inh 3, Platelet DG rel 5, Myeloid diff 2 inactive and SENP1 inh -1.

Screening data as filed in PubChem BioAssay.
